Results reported in PMC2993511 (Biochemical pharmacology, 2010).
Entries after “also recorded” stand apart in the source; their conditions may differ.

Assays:
Naïve CHO cells = experiment: [35S]GTPγS binding in naïve CHO cells; type: biochemical, Chinese hamster; settings: not transfected with MOR or DOR, data not shown
Outline: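 Untransfected CHO cell membranes, a receptor-free control. Tested with 0.1 nM [35S]GTPγS and 3 μM GDP in HEPES pH 7.4 buffer at 30°C. Extract and DAMGO were added. Nonspecific binding was subtracted using 10 μM unlabeled GTPγS. Read-out was filtration plus scintillation counting.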

DOR [1] = target: T1, DOR (Homo sapiens, UniProt P41143); experiment: Receptor binding assay, displacement of [3H]deltorphin
T1 sequence (P41143 whole entry): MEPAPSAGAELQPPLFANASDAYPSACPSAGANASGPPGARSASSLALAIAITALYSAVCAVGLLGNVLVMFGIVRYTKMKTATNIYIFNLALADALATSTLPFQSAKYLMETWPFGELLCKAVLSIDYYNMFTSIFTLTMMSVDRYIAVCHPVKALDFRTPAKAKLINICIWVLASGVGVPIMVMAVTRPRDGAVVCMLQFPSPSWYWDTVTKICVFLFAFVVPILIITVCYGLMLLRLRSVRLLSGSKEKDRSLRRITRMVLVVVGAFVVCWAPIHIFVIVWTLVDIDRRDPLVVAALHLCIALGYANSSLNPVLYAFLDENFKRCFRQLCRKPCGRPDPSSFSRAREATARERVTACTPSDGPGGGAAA

MOR [2] = target: T2, MOR (Homo sapiens, UniProt P35372); experiment: Receptor binding assay, displacement of [3H]DAMGO
T2 sequence (P35372 whole entry): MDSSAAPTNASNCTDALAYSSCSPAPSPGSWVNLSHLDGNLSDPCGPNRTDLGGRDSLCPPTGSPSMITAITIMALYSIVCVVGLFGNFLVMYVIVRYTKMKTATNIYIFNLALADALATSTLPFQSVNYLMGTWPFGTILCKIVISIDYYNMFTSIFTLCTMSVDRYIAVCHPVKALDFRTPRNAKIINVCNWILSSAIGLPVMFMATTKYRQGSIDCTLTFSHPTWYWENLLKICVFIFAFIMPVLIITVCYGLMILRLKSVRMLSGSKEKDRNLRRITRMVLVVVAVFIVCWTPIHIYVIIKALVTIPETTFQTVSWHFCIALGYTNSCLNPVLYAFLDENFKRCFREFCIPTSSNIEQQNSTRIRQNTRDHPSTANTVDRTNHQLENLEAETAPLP

MOR [3] = target: T2, MOR; experiment: [35S]GTPγS binding assay, CHO-MOR membranes; type: biochemical
Outline: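 Human MOR stably expressed in CHO cells (G418 selection); membranes homogenised on ice and spun at 20,000 g. 20 μg protein incubated with 0.1 nM [35S]GTPγS, 3 μM GDP, Mg2+ and Na+ in HEPES pH 7.4, 1 hr, 30°C. DAMGO was the positive control. Nonspecific binding was taken with 10 μM unlabeled GTPγS. Filter-bound radioactivity was counted and expressed as percent stimulation above basal.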

DOR [4] = target: T1, DOR; experiment: [35S]GTPγS binding assay, CHO-DOR membranes; type: biochemical

C=CCN1C[C@H](C)N([C@H](c2ccc(C(=O)N(CC)CC)cc2)c2cccc(OC)c2)C[C@H]1C [SNC-80]
stimulation of [35S]GTPγS binding in naïve CHO cells (Naïve CHO cells): not stimulated

O=c1cc(-c2ccc(O)cc2)oc2cc(O)cc(O)c12 [apigenin]
IC50 (DOR [1]): > 50 µM | IC50 (MOR [2]): 35.8 ± 7.81 µM | Ki (MOR [2]): 16.2 ± 3.16 µM

COc1ccc(-c2oc3cc(OC)c(OC)c(O)c3c(=O)c2OC)cc1O [casticin]
IC50 (DOR [1]): 2.05 ± 0.631 µM | Ki (DOR [1]): 1.29 ± 0.44 µM | activation of MOR (MOR [3]): did not activate | IC50 (MOR [2]): 2.84 ± 0.707 µM | Ki (MOR [2]): 1.14 ± 0.167 µM | EC50 (DOR [4]): 15.3 ± 6.32 µM | Emax (DOR [4]; read-out: DOR Emax, stimulation of [35S]GTPγS binding): 74.6 ± 18.2%

COc1c(-c2ccc(O)cc2)oc2cc(O)cc(O)c2c1=O [isokaempferide]
IC50 (DOR [1]): 22.8 ± 14 µM | Ki (DOR [1]): 12.9 ± 7.92 µM | affinity for MOR (MOR [2]): no significant affinity

O=c1cc(-c2ccc(O)c(O)c2)oc2cc(O)cc(O)c12 [luteolin]
IC50 (DOR [1]): 16.8 ± 4.87 µM | Ki (DOR [1]): 9.53 ± 2.73 µM | IC50 (MOR [2]): 43.3 ± 13.2 µM | Ki (MOR [2]): 13.4 ± 4.06 µM

N,N-diallyl-Tyr-Aib-Aib-Phe-Leu-OH [ICI 174,864, reference compound]
effect on casticin stimulated [35S]GTPγS binding (DOR [4]; casticin 10 and 50 μM, ICI 174,864 10 μM): inhibited; also recorded: blocked

[D-Ala^2,N-MePhe^4-Glyol^5]enkephalin [DAMGO]
stimulation of [35S]GTPγS binding in naïve CHO cells (Naïve CHO cells): not stimulated
